Assay results as given in ChEMBL document CHEMBL1138631, “Synthesis and amine transporter affinities of novel phenyltropane derivatives as potential positron emission tomography (PET) imaging agents” (Bioorg Med Chem Lett, 2004).

Legend:
[1] = target: Norepinephrine transporter (Rattus norvegicus, UniProt Q9WTR4); assay: Displacement of [3H]-nisoxetine from norepinephrine transporter of rat cerebral corticex homogenate
Outline: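 Competition binding in rat cerebral cortical homogenates incubated with 0.35 nM [3H]nisoxetine; Ki reported in nM.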

[2] = target: Monoamine transporters; Norepininephrine & dopamine (Rattus norvegicus) (UniProt P23977+Q9WTR4); assay: Ratio of Ki for dopamine and norepinephrine transporters; assay type: protein assay
Outline: (§1)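 Selectivity calculated as Ki at SERT or NET divided by Ki at DAT. Ki values came from radioligand competition assays with tritiated ligands selective for each transporter in rat forebrain tissue preparations. A ratio above 1.0 means preference for DAT.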

[3] = target: Sodium-dependent serotonin transporter (Rattus norvegicus, UniProt P31652); assay: Displacement of [3H]cyanoimiprimine from serotonin transporter of rat cerebral cortical homogenate
Sodium-dependent serotonin transporter, sequence (P31652 whole entry): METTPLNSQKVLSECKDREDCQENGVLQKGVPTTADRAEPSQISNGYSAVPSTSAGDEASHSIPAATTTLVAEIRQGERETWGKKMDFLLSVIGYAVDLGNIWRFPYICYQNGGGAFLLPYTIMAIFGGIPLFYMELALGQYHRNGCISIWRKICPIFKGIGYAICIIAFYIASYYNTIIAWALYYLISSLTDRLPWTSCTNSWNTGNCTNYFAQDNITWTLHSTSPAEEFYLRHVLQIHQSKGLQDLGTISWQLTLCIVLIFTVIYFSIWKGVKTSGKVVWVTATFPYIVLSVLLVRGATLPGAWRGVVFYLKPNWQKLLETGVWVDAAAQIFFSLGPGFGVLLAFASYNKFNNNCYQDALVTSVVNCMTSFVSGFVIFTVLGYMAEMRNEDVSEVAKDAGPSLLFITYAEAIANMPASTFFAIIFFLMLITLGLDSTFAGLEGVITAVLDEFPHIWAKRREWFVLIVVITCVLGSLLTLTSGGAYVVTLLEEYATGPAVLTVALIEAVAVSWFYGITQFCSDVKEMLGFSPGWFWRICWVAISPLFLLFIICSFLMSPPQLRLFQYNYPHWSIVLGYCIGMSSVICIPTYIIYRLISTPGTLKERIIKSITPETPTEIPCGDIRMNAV
Outline: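 Rat cerebral cortical homogenates incubated with 0.71 nM [3H]cyanoimiprimine in a radioligand competition binding assay; affinity expressed as Ki in nM.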

[4] = target: Monoamine transporters; serotonin & dopamine (Rattus norvegicus) (UniProt P31652+P23977); assay: Ratio of Ki for dopamine and serotonin transporters; assay type: protein assay; outline: as §1
Monoamine transporters; serotonin & dopamine (Rattus norvegicus), sequence (P23977 whole entry, looked up): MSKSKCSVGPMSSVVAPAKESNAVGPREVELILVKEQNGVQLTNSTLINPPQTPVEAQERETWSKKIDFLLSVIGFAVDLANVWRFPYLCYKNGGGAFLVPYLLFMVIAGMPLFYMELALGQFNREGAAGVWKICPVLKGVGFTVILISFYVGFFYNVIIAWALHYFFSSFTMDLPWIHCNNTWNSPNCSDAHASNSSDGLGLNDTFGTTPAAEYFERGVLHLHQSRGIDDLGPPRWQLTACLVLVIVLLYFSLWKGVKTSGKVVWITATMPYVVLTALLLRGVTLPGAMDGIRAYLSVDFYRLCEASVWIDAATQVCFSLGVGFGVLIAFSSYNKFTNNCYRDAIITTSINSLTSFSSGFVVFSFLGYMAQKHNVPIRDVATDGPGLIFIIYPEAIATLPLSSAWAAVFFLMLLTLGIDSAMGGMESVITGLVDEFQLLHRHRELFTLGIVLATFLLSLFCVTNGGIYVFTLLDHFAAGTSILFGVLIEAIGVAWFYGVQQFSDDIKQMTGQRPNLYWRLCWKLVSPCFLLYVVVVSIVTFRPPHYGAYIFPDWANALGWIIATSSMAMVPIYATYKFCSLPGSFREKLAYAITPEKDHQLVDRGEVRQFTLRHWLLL
Monoamine transporters; serotonin & dopamine (Rattus norvegicus), sequence (P31652 whole entry, looked up): as the sequence (P31652 whole entry) above

[5] = target: Sodium-dependent dopamine transporter (Rattus norvegicus, UniProt P23977); assay: Displacement of [3H]CIT from dopamine transporter of rat striatal homogenate
Sodium-dependent dopamine transporter (Rattus norvegicus, UniProt P23977), sequence (P23977 whole entry): as the sequence (P23977 whole entry, looked up) above

[6] = target: Sodium-dependent dopamine transporter (Homo sapiens, UniProt Q01959); assay: Inhibition of [18F]PET binding to dopamine transporter of human brain
Sodium-dependent dopamine transporter (Homo sapiens, UniProt Q01959), sequence (Q01959 whole entry): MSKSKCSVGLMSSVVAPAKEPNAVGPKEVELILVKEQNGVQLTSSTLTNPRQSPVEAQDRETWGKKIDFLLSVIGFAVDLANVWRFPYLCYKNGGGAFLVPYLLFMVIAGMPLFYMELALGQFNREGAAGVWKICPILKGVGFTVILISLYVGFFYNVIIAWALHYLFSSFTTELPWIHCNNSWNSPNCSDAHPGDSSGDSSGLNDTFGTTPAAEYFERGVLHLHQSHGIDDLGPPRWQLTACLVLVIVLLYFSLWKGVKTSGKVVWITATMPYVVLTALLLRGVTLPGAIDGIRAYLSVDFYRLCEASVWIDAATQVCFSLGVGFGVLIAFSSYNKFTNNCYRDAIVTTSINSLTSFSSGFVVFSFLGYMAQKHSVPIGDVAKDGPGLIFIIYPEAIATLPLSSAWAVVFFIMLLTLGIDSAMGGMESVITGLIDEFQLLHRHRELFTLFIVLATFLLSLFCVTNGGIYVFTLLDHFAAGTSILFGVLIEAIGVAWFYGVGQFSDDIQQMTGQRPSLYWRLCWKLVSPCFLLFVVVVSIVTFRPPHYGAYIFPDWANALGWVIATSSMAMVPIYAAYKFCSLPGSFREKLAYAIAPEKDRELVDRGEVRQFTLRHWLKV

Norepinephrine transporter, sequence (Q9WTR4 whole entry): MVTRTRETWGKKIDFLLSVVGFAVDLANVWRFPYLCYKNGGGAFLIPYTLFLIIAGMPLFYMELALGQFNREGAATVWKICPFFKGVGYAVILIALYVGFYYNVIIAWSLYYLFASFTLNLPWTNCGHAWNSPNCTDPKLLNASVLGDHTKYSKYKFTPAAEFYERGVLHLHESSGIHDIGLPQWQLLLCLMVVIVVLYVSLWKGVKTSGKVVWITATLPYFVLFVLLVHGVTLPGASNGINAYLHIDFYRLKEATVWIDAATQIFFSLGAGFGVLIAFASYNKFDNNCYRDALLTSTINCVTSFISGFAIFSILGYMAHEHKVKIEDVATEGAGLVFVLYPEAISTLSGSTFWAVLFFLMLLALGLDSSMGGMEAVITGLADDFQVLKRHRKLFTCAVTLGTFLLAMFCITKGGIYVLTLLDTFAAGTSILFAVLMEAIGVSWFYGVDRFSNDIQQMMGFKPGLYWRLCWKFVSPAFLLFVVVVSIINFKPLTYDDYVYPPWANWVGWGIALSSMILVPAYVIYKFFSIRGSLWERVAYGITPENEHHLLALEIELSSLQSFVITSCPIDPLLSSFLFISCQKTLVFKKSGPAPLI

Q: What does the source list for CN1C2CCC1C(C(=O)OCCF)C(c1ccc(I)cc1)C2 (stereo not given)?
A: Ki [1]: 116 nM; Selectivity [2]: 125; Ki [3]: 4.02 nM; Selectivity [4]: 4.3

Q: CN1C2CCC1C(C(=O)NCCF)C(c1ccc(Br)cc1)C2 (stereo not given) was tested. Which Ki [5] did it give?
A: 25.7 nM

Q: What about the Ki [3] of the same compound?
A: 38.7 nM

Q: What about the Selectivity [4] of the same compound?
A: 1.51

Q: Which Ki [6] does the source give for O=C(OCCF)C1C2CCC(CC1c1ccc(I)cc1)N2 (stereo not given) here?
A: 5 nM

Q: And the Ki [5]?
A: 0.85 nM

Q: What about the Ki [3] of the same compound?
A: 0.18 nM

Q: And the Selectivity [4]?
A: 0.21

Q: With CN1C2CCC1C(C(=O)OCCF)C(c1ccc(Br)cc1)C2 (stereo not given) as the compound, how does the Ki [1] read?
A: 280 nM

Q: And the Selectivity [2]?
A: 120

Q: And the Ki [6]?
A: 5 nM

Q: And the Ki [5]?
A: 2.33 nM

Q: What about the Ki [3] of the same compound?
A: 5.1 nM

Q: What about the Selectivity [4] of the same compound?
A: 2.19

Q: Which Ki [1] does the source give for O=C(OCCF)C1C2CCC(CC1c1ccc(Br)cc1)N2 (stereo not given) here?
A: 15.2 nM

Q: What about the Selectivity [2] of the same compound?
A: 26.7

Q: And the Ki [6]?
A: 5 nM

Q: What about the Ki [5] of the same compound?
A: 0.57 nM

Q: What about the Ki [3] of the same compound?
A: 0.24 nM

Q: What about the Selectivity [4] of the same compound?
A: 0.42

Q: O=C(OCCF)C1C(c2ccc(Br)cc2)CC2CCC1N2CCCF (stereo not given) was tested. Which Ki [1] did it give?
A: 2.03 nM

Q: And the Selectivity [2]?
A: 0.19

Q: What about the Ki [5] of the same compound?
A: 10.6 nM

Q: What about the Ki [3] of the same compound?
A: 18.3 nM

Q: What about the Selectivity [4] of the same compound?
A: 1.72

Q: What does the source list for O=C(OCCCF)C1C2CCC(CC1c1ccc(Br)cc1)N2 (stereo not given)?
A: Ki [1]: 8.85 nM; Selectivity [2]: 12.3; Ki [6]: 5 nM; Ki [5]: 0.72 nM; Ki [3]: 0.3 nM; Selectivity [4]: 0.42

Q: Which results are given for COC(=O)C1C(c2ccc(Br)cc2)CC2CCC1N2CCCF (stereo not given)?
A: Selectivity [2]: 58.9; Selectivity [4]: 10.9

Q: Which Ki [1] does the source give for CN1C2CCC1C(C(=O)OCCCF)C(c1ccc(Br)cc1)C2 (stereo not given) here?
A: 244 nM

Q: And the Selectivity [2]?
A: 128

Q: What about the Ki [6] of the same compound?
A: 5 nM

Q: And the Ki [5]?
A: 1.91 nM

Q: And the Ki [3]?
A: 2.86 nM

Q: What about the Selectivity [4] of the same compound?
A: 1.5

Q: Which results are given for CN1C2CCC1C(C(=O)NCCF)C(c1ccc(I)cc1)C2 (stereo not given)?
A: Ki [1]: > 10000 nM; Selectivity [2]: > 225; Ki [5]: 44.5 nM; Ki [3]: 30.8 nM; Selectivity [4]: 0.69

Q: With COC(=O)C1C(c2ccc(Br)cc2)CC2CCC1N2C (stereo not given) as the compound, how does the Ki [1] read?
A: 15.3 nM

Q: What about the Selectivity [2] of the same compound?
A: 0.02

Q: And the Ki [5]?
A: 0.3 nM

Q: What about the Ki [3] of the same compound?
A: 4.95 nM

Q: And the Selectivity [4]?
A: 0.06

Q: Which Ki [1] does the source give for COC(=O)C1C2CCC(CC1c1ccc(Br)cc1)N2 (stereo not given) here?
A: 1.02 nM

Q: And the Ki [5]?
A: 0.52 nM

Q: And the Ki [3]?
A: 0.95 nM
